Test results: ChEMBL document CHEMBL1143014, “Cytotoxic activity of some natural and synthetic ent-kauranes” (J Nat Prod, 2007); call rule not given here

Assays:
Assay type in all cases: cell-based
[1] = tested on: MCF7; experiment: Cytotoxicity against human MCF7 cells after 72 hrs; conditions: for EC50: Homo sapiens, MCF7, 72 h; for Activity: human, mcf7, 72 h
How it was run: (§1)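 Sulforhodamine B assay run per the NCI procedure. Cells grown at 37 °C, humidified 5% CO2, in RPMI-1640 with 25 mM HEPES, […], 10% (v/v) FBS and 100 µg/mL kanamycin. Compounds dissolved in DMSO (final ≤1% v/v) and applied continuously for 72 h. EC50 is the concentration cutting cell number by 50%, interpolated from dose-response data. Assays run in triplicate. Doxorubicin served as positive control.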

[2] = tested on: 1A9; experiment: Cytotoxicity against human 1A9 cells after 72 hrs; conditions: for EC50: Homo sapiens, 1A9, 72 h; for Activity: human, 1a9, 72 h; how it was run: as §1
[3] = tested on: KB; experiment: Cytotoxicity against human KB cells after 72 hrs; conditions: for EC50: Homo sapiens, KB; for Activity: human, kb; how it was run: as §1
[4] = tested on: A549; experiment: Cytotoxicity against human A549 cells after 72 hrs; conditions: for EC50: Homo sapiens, A549, 72 h; for Activity: human, a549, 72 h; how it was run: as §1
[5] = tested on: PC-3; experiment: Cytotoxicity against human PC3 cells after 72 hrs; conditions: for EC50: Homo sapiens, PC-3, 72 h; for Activity: human, pc-3, 72 h; how it was run: as §1
[6] = Cytotoxicity against human multidrug-resistant KB-VIN cells after 72 hrs; conditions: for EC50: Homo sapiens, KBVIN; for Activity: human, kb-vin; how it was run: as §1

Question: What does the source list for C=C1C(=O)[C@@]23CCC4[C@H](C(=O)OC)CCC[C@@]4(C)[C@@H]2CC[C@@H]1C3 (some centres not stated)?
Answer: EC50 [1]: 5000 nM; EC50 [2]: 700 nM; EC50 [3]: 1300 nM; EC50 [4]: 4400 nM; EC50 [5]: 3100 nM; EC50 [6]: 1300 nM

Question: For C=C1C(=O)[C@@]23CCC4[C@H](C(=O)OC)C[C@@H](OC(=O)[C@@H]5OC(c6ccccc6)=N[C@H]5c5ccccc5)C[C@@]4(C)[C@@H]2CC[C@@H]1C3 (some centres not stated), which EC50 [1] is on record?
Answer: The EC50 was 11800 nM.

Question: What about the EC50 [2] of the same compound?
Answer: The EC50 was 1800 nM.

Question: And the EC50 [3]?
Answer: The EC50 was 3000 nM.

Question: And the EC50 [4]?
Answer: Its EC50 is 2200 nM.

Question: And the EC50 [5]?
Answer: The EC50 was 2200 nM.

Question: What about the EC50 [6] of the same compound?
Answer: The EC50 was 4800 nM.

Question: With C=C1C(=O)[C@@]23CCC4[C@H](C(=O)OC)C[C@@H](OC(=O)[C@H](O)[C@@H](NC(=O)c5ccccc5)c5ccccc5)C[C@@]4(C)[C@@H]2CC[C@@H]1C3 (some centres not stated) as the compound, how does the EC50 [1] read?
Answer: The EC50 was 1500 nM.

Question: And the EC50 [2]?
Answer: Its EC50 is 400 nM.

Question: And the EC50 [3]?
Answer: Its EC50 is 2600 nM.

Question: And the EC50 [4]?
Answer: Its EC50 is 1700 nM.

Question: What about the EC50 [5] of the same compound?
Answer: The EC50 was 600 nM.

Question: And the EC50 [6]?
Answer: The EC50 was 3500 nM.

Question: What does the source list for C=C1C(=O)[C@@]23CCC4[C@H](C(=O)OC)C[C@@H](OS(=O)(=O)c5ccc(C)cc5)C[C@@]4(C)[C@@H]2CC[C@@H]1C3 (some centres not stated)?
Answer: EC50 [1]: 4300 nM; EC50 [2]: 500 nM; EC50 [3]: 1400 nM; EC50 [4]: 2300 nM; EC50 [5]: 2600 nM; EC50 [6]: 3500 nM

Question: With C=C1C(=O)[C@@]23CCC4[C@H](C(=O)OC)C[C@@H](OC(=O)c5ccc6c(c5)OCO6)C[C@@]4(C)[C@@H]2CC[C@@H]1C3 (some centres not stated) as the compound, how does the EC50 [1] read?
Answer: Its EC50 is 21400 nM.

Question: And the EC50 [2]?
Answer: Its EC50 is 3000 nM.

Question: What about the EC50 [3] of the same compound?
Answer: The EC50 was 1100 nM.

Question: And the EC50 [4]?
Answer: Its EC50 is 19000 nM.

Question: And the EC50 [5]?
Answer: The EC50 was 9200 nM.

Question: And the EC50 [6]?
Answer: Its EC50 is 3000 nM.

Question: For C=C1C(=O)[C@@]23CCC4[C@H](C(=O)OC)C[C@@H](OC(C)=O)C[C@@]4(C)[C@@H]2CC[C@@H]1C3 (some centres not stated), which EC50 [1] is on record?
Answer: Its EC50 is 900 nM.

Question: And the EC50 [2]?
Answer: Its EC50 is 500 nM.

Question: What about the EC50 [3] of the same compound?
Answer: Its EC50 is 3600 nM.

Question: What about the EC50 [4] of the same compound?
Answer: The EC50 was 3300 nM.

Question: What about the EC50 [5] of the same compound?
Answer: Its EC50 is 1400 nM.

Question: What about the EC50 [6] of the same compound?
Answer: The EC50 was 4000 nM.

Question: Which EC50 [1] does the source give for C=C1C(=O)[C@@]23CCC4[C@H](C(=O)OC)C[C@@H](O)C[C@@]4(C)[C@@H]2CC[C@@H]1C3 (some centres not stated) here?
Answer: Its EC50 is 2000 nM.

Question: What about the EC50 [2] of the same compound?
Answer: Its EC50 is 300 nM.

Question: And the EC50 [3]?
Answer: Its EC50 is 1500 nM.

Question: What about the EC50 [4] of the same compound?
Answer: The EC50 was 1000 nM.

Question: What about the EC50 [5] of the same compound?
Answer: Its EC50 is 4000 nM.

Question: What about the EC50 [6] of the same compound?
Answer: The EC50 was 2600 nM.

Question: Which results are given for C=C1[C@@H]2CC[C@@H]3[C@@](CCC4[C@H](C(=O)OC)C/C(=N\NS(=O)(=O)c5ccc(C)cc5)C[C@]43C)(C2)[C@@H]1O (some centres not stated)?
Answer: EC50 [1]: 18000 nM; EC50 [2]: 7500 nM; EC50 [3]: 18100 nM; EC50 [4]: 24500 nM; EC50 [5]: 15800 nM; EC50 [6]: 20400 nM

Question: Which results are given for C=C1C(=O)[C@@]23CCC4[C@H](C(=O)OC)CC(=O)C[C@@]4(C)[C@@H]2CC[C@@H]1C3 (some centres not stated) [ATRACTYLIGENIN METHYL ESTER]?
Answer: EC50 [1]: 1000 nM; EC50 [2]: 200 nM; EC50 [3]: 1600 nM; EC50 [4]: 3400 nM; EC50 [5]: 1100 nM; EC50 [6]: 1600 nM

Question: Which results are given for C=C1[C@@H]2CC[C@@H]3[C@@](CCC4[C@H](C(=O)OC)C[C@@H](O)C[C@]43C)(C2)[C@@H]1O (some centres not stated) [ATRACTYLIGENIN METHYL ESTER]?
Answer: Activity [1]: Not Active; Activity [2]: Not Active; Activity [3]: Not Active; Activity [4]: Not Active; Activity [5]: Not Active; Activity [6]: Not Active

Question: Which results are given for C=C1[C@@H]2CC[C@@H]3[C@@](CCC4[C@H](C(=O)O)C[C@@H](O)C[C@]43C)(C2)[C@@H]1O (some centres not stated) [ATRACTYLIGENIN]?
Answer: Activity [1]: Not Active; Activity [2]: Not Active; Activity [3]: Not Active; Activity [4]: Not Active; Activity [5]: Not Active; Activity [6]: Not Active

Question: With COc1cccc2c1C(=O)c1c(O)c3c(c(O)c1C2=O)C[C@@](O)(C(=O)CO)C[C@@H]3O[C@H]1C[C@H](N)[C@H](O)[C@H](C)O1 [DOXORUBICIN] as the compound, how does the EC50 [1] read?
Answer: The EC50 was 200 nM.

Question: What about the EC50 [2] of the same compound?
Answer: The EC50 was 100 nM.

Question: And the EC50 [3]?
Answer: Its EC50 is 400 nM.

Question: What about the EC50 [4] of the same compound?
Answer: Its EC50 is 900 nM.

Question: And the EC50 [5]?
Answer: Its EC50 is 2000 nM.

Question: And the EC50 [6]?
Answer: The EC50 was 1700 nM.
